DNMT1 inh – human DNMT1 methyltransferase inhibitors, primary screen, biochemical, molecular beacon, fluorescence, HinP1I cleavage, uHTS. DNA (cytosine-5)-methyltransferase 1 (Homo sapiens), P26358. inhibition (reported as % activation of signal), % at 10 µM. 360,000 compounds, 0.83% hits; in the data active = inhibition above about 50%
STEP block – STEP phosphatase inhibitors, primary screen, biochemical, fluorescence intensity, uHTS. inhibition, % at 20 µM. 360,000 compounds, 0.25% hits. Tyrosine-protein phosphatase non-receptor type 5 (Homo sapiens), P54829. AID 588621, 2011. recombinant STEP, OMFP fluorogenic substrate;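 active = inhibition at 20 µM, scaled per plate between control wells, above about 37%, limit read from the data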;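 also: 0% = DMSO with enzyme and substrate and 100% = substrate only without enzyme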
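Also added – OMFP at 25 µM · Test system – STEP tyrosine phosphatase · Technique – FITC-channel fluorescence of OMFP product · Schedule – 20 min at room temperature, dark · Evaluation – control-normalized % inhibition with plate pattern correction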
HKDC1 inh – HKDC1 hexokinase inhibitors, primary screen, biochemical, fluorescence, uHTS; Q2TB90; recombinant HKDC1, G6PDH/diaphorase resazurin coupled fluorescence; inhibition, % at 20 µM; 340,000 compounds, 0.16% hits; AID 493160, 2011;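 active = inhibition above about 35% when tested at 20 µM, limit read from the data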;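 also: plate controls were DMSO wells with enzyme for no effect and DMSO wells lacking enzyme for full effect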
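Test system: recombinant HKDC1 (HK5) hexokinase enzyme, produced in-house / Doses: 20 µM test compound, 1% DMSO / Timing: 90 min, room temperature / Detection: G6PDH/diaphorase-coupled fluorescence, 1 mM NADP, 100 µM resazurin, 525/613 nm / Control set: DMSO wells with and without enzyme mix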
LMPTP block – LMPTP phosphatase inhibitors, primary screen, biochemical, fluorescence intensity, uHTS; Low molecular weight phosphotyrosine protein phosphatase (Homo sapiens), P24666; recombinant LMPTP-A, OMFP fluorogenic substrate; inhibition, % at 20 µM; 360,000 compounds, 0.22% hits; AID 651560, 2012;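 active = compounds that cut the enzyme signal by at least half of the control window in the single-dose screen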;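 also: plate controls were DMSO wells with enzyme plus substrate for no effect and substrate without enzyme for full effect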
Target sequence (P24666 whole entry, looked up): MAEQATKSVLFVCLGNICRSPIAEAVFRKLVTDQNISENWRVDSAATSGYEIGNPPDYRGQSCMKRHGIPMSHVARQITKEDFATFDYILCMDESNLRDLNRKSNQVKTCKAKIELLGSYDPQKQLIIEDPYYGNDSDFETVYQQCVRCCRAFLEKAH
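Test system: LMPTP-A phosphatase enzyme; input: 0.625 nM LMPTP-A final; reagent: OMFP substrate, 400 µM final; compound dosing: 20 µM single dose, 3% DMSO; incubation: 50 min dark incubation at room temperature; measured by: endpoint fluorescence intensity from OMFP dephosphorylation; measure: % inhibition relative to no-enzyme and uninhibited control wells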
Scp-1 inhibitor – Scp-1 phosphatase inhibitors, primary screen, biochemical, colorimetric, uHTS; Carboxy-terminal domain RNA polymerase II polypeptide A small phosphatase 1 (Homo …; Recombinant Scp1, phosphopeptide, malachite green phosphate absorbance; inhibition, % at 20 µM; 340,000 compounds, 0.88% hits; AID 493091, 2011;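 active = inhibition above about 50% at 20 µM, limit read from the data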;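 also: plate controls were DMSO wells with enzyme for no effect and wells lacking enzyme for full effect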
Target sequence (Q9GZU7 76-261 limits assumed): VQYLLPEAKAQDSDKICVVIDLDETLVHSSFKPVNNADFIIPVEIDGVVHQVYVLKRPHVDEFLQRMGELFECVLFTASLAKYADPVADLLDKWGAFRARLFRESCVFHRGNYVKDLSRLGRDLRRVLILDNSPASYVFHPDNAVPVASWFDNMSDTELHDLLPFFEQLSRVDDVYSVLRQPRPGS
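Test system: SCP-1 phosphatase catalytic domain, residues 76-261 | Compound dosing: One concentration, 20 µM, with 1.0% DMSO | Schedule: 45 min room-temperature reaction, 5 min colour, 30 min stabiliser | Detection: Absorbance at 630 nm | Read-out basis: % inhibition of SCP-1 phosphate liberation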
SUMO1 PPI mod – modulators of SUMO1 protein-protein interactions, primary screen, biochemical, uHTS; Small ubiquitin-related modifier 1 (Homo sapiens), P63165; SUMO1 binding to a labelled peptide, TR-FRET, 1 h; inhibition, % at 20 µM; 360,000 compounds, 0.33% hits; AID 602429, 2012; in the data active = inhibition above about 37%
Target sequence (P63165 whole entry, looked up): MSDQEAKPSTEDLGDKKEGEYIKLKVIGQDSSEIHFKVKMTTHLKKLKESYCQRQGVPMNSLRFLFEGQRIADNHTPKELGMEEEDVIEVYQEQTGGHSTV
DNMT1 inh conf – DNMT1 methyltransferase inhibitor retest, confirmation, biochemical, molecular beacon, fluorescence, single concentration; shares compounds with DNMT1 inh; DNMT1 molecular beacon HinP1I cleavage; inhibition, % at 10 µM; 2,300 compounds, 8% hits;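 active = average inhibition of at least 30% in the single-concentration confirmation test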
Beacon interf – beacon fluorescence artifact counter-screen. DNMT1 molecular beacon spectral interference counterscreen, fluorescence 485/520. shares compounds with DNMT1 inh. activation (fluorescence interference), % at 10 µM. 2,300 compounds, 1% hits;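 active = activation of at least 30% at 10 µM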;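 also: DNMT1 catalytic domain with a HinP1I cleavage step and a FAM/dabcyl DNA beacon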
STEP conf – STEP phosphatase inhibitor hit confirmation, biochemical, fluorescence intensity, single concentration. 520 compounds, 32% hits. inhibition, % at 20 µM. AID 623866, 2012. shares compounds with STEP block. recombinant STEP, OMFP fluorogenic substrate; call rule not given here;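 also: 0% = enzyme with substrate plus DMSO and 100% = substrate without enzyme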
* marks the source's active call; other numbers are inactive results; . = no result given. Most compounds without a hit are left out; they make up all but 1.8% or so of the library.

SMILES | DNMT1 inh | STEP block | HKDC1 inh | LMPTP block | Scp-1 inhibitor | SUMO1 PPI mod | STEP conf | others
COc1ccccc1CNc1nc(NCc2ccccc2OC)c2sccc2n1 | -11.9 | 1.2 | . | 22.6 | . | -5.7 | .
Cc1cccc(C(=O)Oc2ccc(/C=N/NC(=O)c3ccc(O)cc3)cc2)c1 | -5.2 | -0.5 | 6.4 | 1.9 | -7.1 | -2.5 | .
Cc1cc(C(=O)NNC(=O)/C=C/c2ccco2)c(C)o1 | 88.0* | 0.2 | 2.3 | -0.1 | 65.7* | 13.5 | . | DNMT1 inh conf=25.6;Beacon interf=5.3
COc1ccc(C(=O)Nc2ccc(/C(C)=N/NC(=O)c3ccncc3)cc2)cc1 | 21.9 | 81.6* | . | 54.0* | . | -5.7 | 19.1
Cc1ccccc1NC(=O)CSc1n[nH]c(-c2ccco2)n1 | -1.3 | 3.5 | -5.0 | -1.3 | -7.4 | -0.3 | .
CC(=O)C[C@@H](O)CC(=O)[C@@H]1OC(=O)[C@@H](C)CCCCc2ccccc21 | 2.5 | -1.0 | -1.1 | -0.2 | -19.6 | 6.1 | .
Cc1nn2c(CN(C(=O)COc3ccccc3)c3ccccc3)nnc2c2ccccc12 | -1.2 | 121.7* | -12.4 | -0.2 | 3.0 | 7.4 | -0.9
CCOc1ccc(S(=O)(=O)N=C(c2ccccc2)N2CCOCC2)cc1 | -0.2 | -3.5 | -4.8 | -0.4 | 6.0 | 4.7 | .
CC(=O)Nc1ccc(NC(=O)C2CCCN2C(=O)Nc2ccccc2[N+](=O)[O-])cc1 (stereo not drawn) | 80.3* | 85.3* | -2.5 | -0.3 | -2.5 | -24.1 | 7.1 | DNMT1 inh conf=2.4;Beacon interf=6.4
Cc1ccc(NC(=O)CCc2nnc3ccc(N4CCC(C)CC4)nn23)nc1 | 1.2 | -0.2 | -1.1 | -0.8 | -2.5 | -4.8 | .
CCOC(=O)CC(NS(=O)(=O)c1ccc2[nH]cc(C(=O)O)c(=O)c2c1)c1ccc(OCC)c(OC)c1 (stereo not drawn) | 72.7* | 73.6* | -3.9 | 1.5 | 48.0 | 8.6 | 25.4* | DNMT1 inh conf=4.8;Beacon interf=-2.6
COc1cc2c(cc1NC(=O)c1cccc([N+](=O)[O-])c1)oc1ccccc12 | 46.7 | 83.5* | 2.3 | 65.9* | 28.0 | -2.1 | 12.3
CCC(=O)c1ccc(OCC(=O)Nc2cccc(S(=O)(=O)N3CCCCCC3)c2)cc1 | -2.8 | -0.1 | -0.8 | 2.7 | -4.9 | 2.1 | .
Cc1ccc(S(=O)(=O)Nc2c(C)nc3nc(C)[nH]n3c2=O)cc1 | 1.0 | -0.8 | -2.9 | 0.0 | 1.6 | -2.3 | .
C[C@H](CO)N1C[C@H](C)[C@@H](CN(C)C(=O)Nc2ccc3c(c2)OCO3)Oc2ccc(NS(=O)(=O)c3ccccc3)cc2C1=O | 3.2 | 1.6 | -0.2 | -0.4 | 48.8 | 3.6 | .
Cc1ccc(Cn2c(SCCN3CCCCC3)nc3c2c(=O)[nH]c(=O)n3C)cc1 | -2.9 | 61.1* | -0.3 | -2.3 | -3.9 | 0.7 | 25.5
O=C(NCc1ccncc1)C(=O)N/N=C/c1ccccc1OCc1ccccc1 | 5.4 | 3.1 | -4.5 | 0.0 | -14.6 | -3.7 | .
Cc1cccc(C(=O)NNC(=O)c2ccc(Br)cc2)c1 | -0.6 | 15.4 | -2.2 | -1.1 | -0.8 | -2.1 | .
CCOc1ccc(OCC)c(NC(=O)CCSCCc2ccccn2)c1 | 88.8* | 96.9* | 7.2 | 0.4 | -0.3 | 2.8 | -0.3 | DNMT1 inh conf=1.1;Beacon interf=5.3
O=C(CCc1nc2ccccc2c(=O)[nH]1)Nc1nnc(SCc2ccc(Cl)cc2)s1 | 67.7* | 1.6 | -3.3 | 1.0 | 1.3 | 5.4 | . | DNMT1 inh conf=2.6;Beacon interf=-2.8
COc1ccc(C(C)=NOC(=O)c2c(-c3ccccc3Cl)noc2C)cc1CN1CCOCC1 | -9.4 | 2.5 | . | 0.2 | . | -0.6 | .
O=C(Cc1cccc(NC(=O)C2CCCN(C(=O)C3CC3)C2)c1)Nc1cccc(C(=O)N2CCOCC2)c1 (stereo not drawn) | 1.4 | -2.0 | 0.5 | -2.0 | 4.1 | 5.2 | .
CCOC(=O)c1c(C)[nH]c(C(=O)OCC(=O)Nc2cc(C)ccc2OC)c1C | 61.9* | 3.4 | 1.2 | -1.1 | -4.2 | -2.5 | . | DNMT1 inh conf=2.0;Beacon interf=1.0
COC(=O)c1sccc1NC(=O)c1ccc(C#N)cc1 | 19.2 | 98.2* | -2.6 | 1.6 | 116.5* | 13.3 | 12.5
Cc1ccc(-c2nnn(CC(=O)N(CCN3CCOCC3)C(C(=O)NC(C)(C)C)c3ccc(C)o3)n2)cc1 (stereo not drawn) | 0.7 | 3.2 | -4.5 | 2.2 | -5.8 | 2.5 | .
SMILES | DNMT1 inh | STEP block | HKDC1 inh | LMPTP block | Scp-1 inhibitor | SUMO1 PPI mod | STEP conf | others
O=c1cc(-c2ccccc2)oc2cc(O)ccc12 | 0.2 | -2.7 | 2.6 | 0.1 | -10.0 | -4.0 | .
C[C@H](NC(=O)c1ncn2c1c(=O)[nH]c1ccc(Br)cc12)c1ccccc1 | 89.5* | 53.5* | . | 55.7* | . | -26.4 | 0.5 | DNMT1 inh conf=1.9;Beacon interf=-2.3
Cc1cccc(C(=O)Nc2ccc(N3CCN(c4ccc(C(F)(F)F)cn4)CC3)nc2)c1 | 70.3* | 76.6* | 3.0 | 49.8 | 10.0 | 1.1 | 4.0 | DNMT1 inh conf=0.5;Beacon interf=2.3
CC1CCCN(S(=O)(=O)c2ccc(NC(=O)C3CCN(C(=O)C(C)(C)C)CC3)cc2)C1 (stereo not drawn) | -2.6 | -0.4 | -3.9 | -4.7 | -10.2 | -2.6 | .
NS(=O)(=O)c1ccc(NC(=S)NCCc2ccccc2)cc1 | 2.0 | 52.1* | -10.5 | 0.1 | -21.5 | -0.2 | 37.7*
CCOc1ccc(S(=O)(=O)Nc2cc(S(=O)(=O)N3CCOCC3)ccc2OC)cc1 | -1.1 | 4.5 | -0.4 | 0.1 | -9.8 | 0.2 | .
Cc1ccc(C2/C(=C(/O)c3cnn(-c4ccccc4)c3C)C(=O)C(=O)N2CCN2CCOCC2)o1 (stereo not drawn) | -6.6 | -1.3 | -1.5 | -1.8 | -8.1 | -4.2 | .
N#C/C(=C\c1cccc(Cl)c1)c1n[nH]c(Cn2cncn2)n1 | 1.0 | 2.5 | -4.4 | -1.2 | 1.1 | -4.9 | .
Cc1ccc(C(=S)N2CCN(Cc3ccccc3)CC2)s1 | -2.1 | 77.6* | 5.4 | 1.6 | -8.3 | 1.2 | 41.8*
CCOc1ccc(N2C(=O)c3cccnc3C2Nc2ccc(F)cc2)cc1 (stereo not drawn) | -5.6 | 52.2* | -8.1 | -0.7 | -4.4 | 1.4 | 26.0
CCN(CC(=O)Nc1ccc(OC)cc1)C(=O)c1ccc(N2CCCC2=O)cc1 | -9.2 | -3.0 | -5.8 | -8.0 | -12.8 | -40.5 | .
CSc1ccc(C(=S)N2CCN(C)CC2)cc1 | -4.5 | 72.9* | -14.2 | -1.2 | -5.9 | -0.6 | 25.6
